In the array DNA melting data of Ke et al. (doi:10.1101/2024.01.08.574731):

Assays:
[1] = melting temperature; fluorescence melt of hairpins on a sequencing array, two-state fit, raised by 9.35 °C to match UV melts; conditions: sodium 0.088 M
Method in brief: (§1)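 Bootstrapped two-state fits yielded melting temperature and folding enthalpy for library hairpins. Cy3 fluorescence, with annealed Cy3 and quencher oligos, was imaged on a sequenced MiSeq flow cell in 50 mM Na-HEPES pH 8.0, 25 mM NaCl in 2.5 °C steps up to 60 °C, and normalised to pre-quench Cy3 and to control constructs. Four replicates were combined by inverse variance, and fitted temperatures were raised by 9.35 °C to match UV melts.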

[2] = folding enthalpy; higher = less favourable; fluorescence melt of hairpins on a sequencing array, two-state fit; conditions: sodium 0.088 M
Method in brief: as §1

Sequence | Tm [1] | folding enthalpy [2]
GGAATCGGAAACGACTCC (((.(((....))).))) | 40.4 °C | -28.9 kcal/mol
GGAATCGGAAACGATTTC (.(((((....))))).) | 47.9 °C | -33.3 kcal/mol
GGAATCGGAAACGGTTCC ((((.((....)).)))) | 52.2 °C | -44.5 kcal/mol
GGAATGGGAAACCACTCC (((.(((....))).))) | 33.7 °C | -33.6 kcal/mol
GGAATGGGAAACCATTCC (((((((....))))))) | 60.4 °C | -45.1 kcal/mol
GGAATGGGAAACCGTTCC ((((.((....)).)))) | 50.8 °C | -39.1 kcal/mol
GGAATGGGAAACCGTTTC (.((.((....)).)).) | 30.7 °C | -18 kcal/mol
GGAATTGCGAAAGCATCC (((..(((....)))))) | 30.3 °C | -9.07 kcal/mol
GGAATTGGAAACAACTCC (((.(((....))).))) | 30.3 °C | -22.2 kcal/mol
GGAATTGGAAACAATCCC ((.((((....)))).)) | 35.6 °C | -20.1 kcal/mol
GGACAAGCGAAAGCTTCC (((..(((....)))))) | 29.2 °C | -12.3 kcal/mol
GGACAAGGAAACTCGTCC ((((.((....)).)))) | 39.2 °C | -29.2 kcal/mol
GGACAATCGAAAGATTCC (((..(((....)))))) | 27.5 °C | -8.86 kcal/mol
GGACACACGAAAGTGTCC (((..(((....)))))) | 57.9 °C | -30.7 kcal/mol
GGACACCGAAAGGTATCC (((.(((....))).))) | 47.5 °C | -30.4 kcal/mol
GGACACGAAAGTGATCC ((((((....))).))) | 48.5 °C | -21.7 kcal/mol
GGACACGAAAGTGCTTCC ((((((....)))..))) | 40.4 °C | -20.4 kcal/mol
GGACACGAAAGTGGTCC ((((((....))).))) | 57 °C | -21.6 kcal/mol
GGACACGCGAAAGCGTCC (((..(((....)))))) | 42.1 °C | -9.09 kcal/mol
GGACACTCGAAAGAGTCC (((..(((....)))))) | 39 °C | -15.9 kcal/mol
GGACAGCGAAAGCTATCC (((.(((....))).))) | 45 °C | -24.7 kcal/mol
GGACAGCGAAAGCTTCC (((.(((....)))))) | 43.5 °C | -20.9 kcal/mol
GGACAGGGAAACCTGTCC (((((((....))))))) | 68.3 °C | -37.4 kcal/mol

Sequence | Tm [1] | folding enthalpy [2]
GGACAGTCGAAAGACTCC (((..(((....)))))) | 31 °C | -12.8 kcal/mol
GGACATCCGAAAGGATCC (((..(((....)))))) | 29.3 °C | -12.6 kcal/mol
GGACATCGAAAGATCTCC (((.(((....))).))) | 32.6 °C | -21.8 kcal/mol
GGACATCGAAAGATTCC (((.(((....)))))) | 38.6 °C | -26.4 kcal/mol
GGACATCGAAAGATTTCC (((.(((....))).))) | 39.6 °C | -32 kcal/mol
GGACATGGAAACATATCC (((.(((....))).))) | 30.5 °C | -21.6 kcal/mol
GGACATGGAAACGTGTTC (.(((.(....).))).) | 35 °C | -23.8 kcal/mol
GGACCACGAAAGTGATCC (((.(((....))).))) | 51.5 °C | -29.1 kcal/mol
GGACCAGAAATGGTCC ((((((....)))))) | 63.7 °C | -43.7 kcal/mol
GGACCCCGAAAGGGTCC (((.(((....)))))) | 68 °C | -30.2 kcal/mol
GGACCCGAAAGGGAGTCC ((((((....)))..))) | 49.9 °C | -20.9 kcal/mol
GGACCCGAAAGGGATTCC ((((((....)))..))) | 37.5 °C | -12.2 kcal/mol
GGACCCGAAAGGGCCTCC ((((((....)))..))) | 57.5 °C | -14.7 kcal/mol
GGACCCGAAAGGGTCTCC ((((((....)))..))) | 58.9 °C | -7.17 kcal/mol
GGACCCGGAAACGGGCCC ((.((((....)))).)) | 59.6 °C | -19.2 kcal/mol
GGACCCGGAAACGGGTTC (.(((((....))))).) | 59.4 °C | -25.6 kcal/mol
GGACCTCGAAAGAGATCC (((.(((....))).))) | 46.7 °C | -30.6 kcal/mol
GGACCTCGAAAGAGCTCC (((.(((....))).))) | 37 °C | -25.5 kcal/mol
GGACGCCCGAAAGGGTCC (((..(((....)))))) | 43.2 °C | -16.2 kcal/mol
GGACGCCGAAAGGCATCC (((.(((....))).))) | 52.6 °C | -22.6 kcal/mol
GGACGCGAAAGCGATCC ((((((....))).))) | 57.4 °C | -16.7 kcal/mol
GGACGCGAAAGCGTATCC ((((((....)))..))) | 37.4 °C | -9.56 kcal/mol
GGACGCGAAAGCGTCTCC ((((((....)))..))) | 62.5 °C | -6.35 kcal/mol
